Source: ChEMBL document CHEMBL4152354, “A reusable magnetic nickel nanoparticle based catalyst for the aqueous synthesis of diverse heterocycles and their evaluation as potential anti-bacterial agent” (2018)
≈ marks a conversion by molar mass, not a printed value.

How the values were obtained:
Assay type in all cases: functional
[1] = system: Klebsiella pneumoniae; experiment: Antibacterial activity against Klebsiella pneumoniae MTCC 109 assessed as zone of inhibition at 100 uL after 24 hrs by agar well-diffusion method
Procedure, shortened: (§1)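 Mueller-Hinton agar plates swabbed with a bacterial suspension adjusted to 1.5×10^8 CFU/ml. Each 5 mm well received 100 µl of compound, and plates were incubated at 37°C for 24 h. Chloramphenicol (30 mcg) was the positive control and DMSO the negative control. Inhibition zones around wells were measured manually, in triplicate.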

[2] = system: Escherichia coli; experiment: Antibacterial activity against Escherichia coli MTCC 730 assessed as zone of inhibition at 100 uL after 24 hrs by agar well-diffusion method; procedure, shortened: as §1
[3] = system: Klebsiella pneumoniae; experiment: Antibacterial activity against Klebsiella pneumoniae MTCC 109 after 18 hrs by TTC staining based broth microdilution method; conditions: MTCC 109, 18 h
Procedure, shortened: (§2)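 Broth microdilution in Mueller-Hinton broth. 50 µl of inoculum from a 0.5 McFarland suspension was added to 50 µl of compound, giving final concentrations of 0.024–400 mg/ml in DMSO. Sealed plates were incubated at 37°C for 18 h, then 50 µl of 0.5% TTC was added for 1 h in the dark. MIC was the lowest concentration with no visible growth (well stays clear). Triplicate; mean ± SD.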

[4] = system: Salmonella enterica; experiment: Antibacterial activity against Salmonella enterica MTCC 735 assessed as zone of inhibition at 100 uL after 24 hrs by agar well-diffusion method
[5] = system: Bacillus cereus; experiment: Antibacterial activity against Bacillus cereus MTCC 430 assessed as zone of inhibition at 100 uL after 24 hrs by agar well-diffusion method; procedure, shortened: as §1
[6] = system: Streptococcus pyogenes; experiment: Antibacterial activity against Streptococcus pyogenes MTCC 1925 assessed as zone of inhibition at 100 uL after 24 hrs by agar well-diffusion method; procedure, shortened: as §1
[7] = system: Bacillus cereus; experiment: Antibacterial activity against Bacillus cereus MTCC 430 after 18 hrs by TTC staining based broth microdilution method; conditions: MTCC 430, 18 h; procedure, shortened: as §2

SMILES	inhibition zone (IZ) [1] [mm]	inhibition zone (IZ) [2] [mm]	MIC [3] [µg/mL]	inhibition zone (IZ) [4] [mm]	inhibition zone (IZ) [5] [mm]	inhibition zone (IZ) [6] [mm]	MIC [7] [µg/mL]
Cc1ccc(C(c2c(C)[nH][nH]c2=O)C2C(=O)NC(=O)NC2=O)cc1 (centres undefined)	10	12	3120 (≈ 9500 µM)	10	12	11	6250 (≈ 19000 µM)
Cc1[nH][nH]c(=O)c1C(c1cccc(F)c1)C1C(=O)NC(=O)NC1=O (centres undefined)	20	15	390 (≈ 1170 µM)	11	15	15	780 (≈ 2350 µM)
O=c1oc2ccccc2c(O)c1C(c1ccccc1)c1c(O)c2ccccc2oc1=O	21	17	190 (≈ 461 µM)	10	20	23	190 (≈ 461 µM)
CC1(C)CC(=O)C(C(C2=C(O)CC(C)(C)CC2=O)c2ccc(Br)cc2)=C(O)C1	11	11	–	0	11	10	–
CC1(C)CC(=O)C(C(C2=C(O)CC(C)(C)CC2=O)c2ccc([N+](=O)[O-])cc2)=C(O)C1	14	0	–	0	15	0	–
Cc1[nH][nH]c(=O)c1C(c1ccc(N(C)C)cc1)C1C(=O)NC(=O)NC1=O (centres undefined)	10	10	3120 (≈ 8730 µM)	12	13	10	3120 (≈ 8730 µM)
COc1ccc(C(c2c(C)[nH][nH]c2=O)C2C(=O)NC(=O)NC2=O)cc1OC (centres undefined)	21	16	390 (≈ 1040 µM)	10	15	17	780 (≈ 2080 µM)
O=c1oc2ccccc2c(O)c1C(c1ccco1)c1c(O)c2ccccc2oc1=O	17	15	780 (≈ 1940 µM)	11	14	18	3120 (≈ 7750 µM)
O=c1oc2ccccc2c(O)c1C(c1ccc(O)cc1)c1c(O)c2ccccc2oc1=O	10	10	3120 (≈ 7280 µM)	10	10	10	6250 (≈ 14600 µM)
Cc1[nH][nH]c(=O)c1C(c1ccc(Br)cc1)C1C(=O)NC(=O)NC1=O (centres undefined)	15	15	780 (≈ 1980 µM)	10	15	17	780 (≈ 1980 µM)
O=c1oc2ccccc2c(O)c1C(c1ccccc1Cl)c1c(O)c2ccccc2oc1=O	24	18	190 (≈ 425 µM)	10	11	22	3120 (≈ 6980 µM)
CCOc1ccc(C(C2=C(O)CC(C)(C)CC2=O)C2=C(O)CC(C)(C)CC2=O)cc1	0	0	–	0	0	0	–
Cc1ccc(C(c2c(O)c3ccccc3oc2=O)c2c(O)c3ccccc3oc2=O)cc1	20	19	390 (≈ 915 µM)	10	18	25	390 (≈ 915 µM)
Cc1ccc(C(C2=C(O)CC(C)(C)CC2=O)C2=C(O)CC(C)(C)CC2=O)cc1	0	0	–	0	0	0	–
CC1(C)CC(=O)C(C(C2=C(O)CC(C)(C)CC2=O)c2ccc(Cl)cc2)=C(O)C1	0	0	–	0	0	0	–
COc1cc(C(c2c(C)[nH][nH]c2=O)C2C(=O)NC(=O)NC2=O)cc(OC)c1OC (centres undefined)	19	13	390 (≈ 964 µM)	11	13	17	1560 (≈ 3860 µM)
O=C(N[C@H](CO)[C@H](O)c1ccc([N+](=O)[O-])cc1)C(Cl)Cl [CHLORAMPHENICOL]	33	35	90 (≈ 279 µM)	17	22	36	90 (≈ 279 µM)

SMILES	inhibition zone (IZ) [1] [mm]	inhibition zone (IZ) [2] [mm]	MIC [3] [µg/mL]	inhibition zone (IZ) [4] [mm]	inhibition zone (IZ) [5] [mm]	inhibition zone (IZ) [6] [mm]	MIC [7] [µg/mL]
COc1cc(C(C2=C(O)CC(C)(C)CC2=O)C2=C(O)CC(C)(C)CC2=O)cc(OC)c1OC	0	0	–	0	0	0	–
CN(C)c1ccc(C(C2=C(O)CC(C)(C)CC2=O)C2=C(O)CC(C)(C)CC2=O)cc1	0	0	–	0	0	0	–
COc1ccc(C(C2=C(O)CC(C)(C)CC2=O)C2=C(O)CC(C)(C)CC2=O)cc1OC	0	0	–	0	0	0	–
O=c1oc2ccccc2c(O)c1C(c1ccc([N+](=O)[O-])cc1)c1c(O)c2ccccc2oc1=O	19	13	390 (≈ 853 µM)	11	16	15	780 (≈ 1710 µM)
CCC(C1=C(O)CC(C)(C)CC1=O)C1=C(O)CC(C)(C)CC1=O	0	0	–	0	0	0	–
Cc1[nH][nH]c(=O)c1C(c1cccc([N+](=O)[O-])c1)C1C(=O)NC(=O)NC1=O (centres undefined)	15	11	780 (≈ 2170 µM)	10	13	14	1560 (≈ 4340 µM)
CCOc1ccc(C(c2c(O)c3ccccc3oc2=O)c2c(O)c3ccccc3oc2=O)cc1	19	13	780 (≈ 1710 µM)	11	12	20	3120 (≈ 6840 µM)
COc1ccc(C(c2c(O)c3ccccc3oc2=O)c2c(O)c3ccccc3oc2=O)cc1OC	18	15	780 (≈ 1650 µM)	10	16	13	780 (≈ 1650 µM)
COc1cc(C(c2c(C)[nH][nH]c2=O)C2C(=O)NC(=O)NC2=O)ccc1O (centres undefined)	16	17	780 (≈ 2160 µM)	10	20	16	390 (≈ 1080 µM)
COc1ccc(C(c2c(C)[nH][nH]c2=O)C2C(=O)NC(=O)NC2=O)cc1 (centres undefined)	11	14	3120 (≈ 9060 µM)	11	14	13	6250 (≈ 18200 µM)
O=c1oc2ccccc2c(O)c1C(c1cccc(F)c1)c1c(O)c2ccccc2oc1=O	21	18	390 (≈ 906 µM)	12	15	21	780 (≈ 1810 µM)
Cc1[nH][nH]c(=O)c1C(c1ccccc1[N+](=O)[O-])C1C(=O)NC(=O)NC1=O (centres undefined)	13	11	3120 (≈ 8680 µM)	10	14	12	6250 (≈ 17400 µM)
Cc1[nH][nH]c(=O)c1C(c1ccc(Cl)cc1)C1C(=O)NC(=O)NC1=O (centres undefined)	21	17	390 (≈ 1120 µM)	11	17	16	1560 (≈ 4470 µM)
CC1(C)CC(=O)C(C(C2=C(O)CC(C)(C)CC2=O)c2cccc(F)c2)=C(O)C1	0	0	–	0	0	0	–
O=c1oc2ccccc2c(O)c1C(c1cccc(Br)c1)c1c(O)c2ccccc2oc1=O	20	19	390 (≈ 794 µM)	11	13	21	3120 (≈ 6350 µM)
CC1(C)CC(=O)C(C(C2=C(O)CC(C)(C)CC2=O)c2ccccc2)=C(O)C1	0	0	–	0	0	0	–
